Laboratory results as given in ChEMBL document CHEMBL4513216, “Probing the Open Global Health Chemical Diversity Library for Multistage-Active Starting Points for Next-Generation Antimalarials” (ACS Infect Dis, 2020).

test: Toxicity liver stage against HepG2, at 10uM; type: cell-based; set-up: test concentration 10 uM, cell line HepG2-A16-CD81EGFP; conditions: human, HepG2-A16-CD81EGFP cells; read-out: INHIBITION
Outline: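 Uninfected HepG2-A16-CD81EGFP cells, 3 × 10^3 per well, 1536-well, plated on prespotted compound at 10 μM final, parasite-free screening media added to match infected plates; puromycin 10 μM positive, DMSO 0.5% negative; run in parallel with 48 h PbLuc assay at 37 °C, 5% CO2; viability by CellTiter-Glo luminescence, normalized to controls.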

First: CN(C)Cc1nc(C2(NC(=O)Nc3ccccc3)CCCC2)no1
Second: Cc1nc(C2(NCc3cccc(F)c3F)CCCCC2)no1
The cytotoxicity at 10 µM of the first is lower: -0.871% for the first, 0.749% for the second.

First: CC(C)Cn1ncc(C(=O)O)c1C1CC1
Second: CCCn1ncnc1C(C)NC(=O)C1CCN(C(=O)C2CC2)CC1 (stereo unspecified)
The cytotoxicity at 10 µM of the first is higher: -14% for the first, -147% for the second.

First: NC(=O)C1CCN(Cn2nc(-c3ccc(F)cc3)oc2=O)C1 (stereo unspecified)
Second: Cc1ccc(-c2nc(C(=O)NCC3CCOC3)cs2)cc1 (stereo unspecified)
The cytotoxicity at 10 µM of the first is higher: 14.6% for the first, -8.32% for the second.

Compared with Cc1cc(C2CCC2)nc(NCC(C)(C)N2CCOCC2)n1, CCN(C)CC(=O)N1CCC(c2cc(N3CCOCC3)nc(C)n2)CC1 is lower in cytotoxicity at 10 µM: 11.5% for the first, 6.9% for the second.

Compared with CCCn1cc(C(=O)N2CCCC2(C)c2nc(C)cc(C)n2)cn1 (stereo unspecified), CCN(CC)Cc1cn2c(n1)CN(C(=O)c1cnccn1)CC2 is higher in cytotoxicity at 10 µM: 4.28% for the first, 6.15% for the second.

First: COCCNc1nc2c(c(NCc3cnc(C)c(C)c3)n1)CCNCC2
Second: c1cncc(-c2nc3c(c(NCC4(c5ccncc5)CC4)n2)CCC3)c1
The cytotoxicity at 10 µM of the first is lower: -1.22% for the first, 7.77% for the second.

Compared with CC(C)CCc1nc(CNCC2CCCN2c2cccnn2)cs1 (stereo unspecified), CC(C)c1nc(CN2CCCCC2Cn2cncn2)cs1 (stereo unspecified) is higher in cytotoxicity at 10 µM: -10.7% for the first, -5.06% for the second.

First: Cc1cccc(C(=O)N2CCN(S(C)(=O)=O)[C@@H]3CS(=O)(=O)C[C@@H]32)n1
Second: Cn1cc(C(=O)N2CC[C@@H]3[C@@H]2CCN3Cc2cccc(F)c2)cn1
The cytotoxicity at 10 µM of the first is higher: 4.01% for the first, -2.21% for the second.

First: Cc1cnc2c(c1NCc1cccs1)c(=O)n(C)c(=O)n2C
Second: CC(CNC(=O)N1CCN(Cc2ccon2)CC1)Cc1cccs1 (stereo unspecified)
The cytotoxicity at 10 µM of the first is higher: 0.319% for the first, -1.26% for the second.

Compared with CC(C)OCCOCc1cccc(NC(=O)NCc2ccncc2)c1, CC(C)SCc1cccc(NC(=O)NC(C)c2nc[nH]n2)c1 (stereo unspecified) is lower in cytotoxicity at 10 µM: -12% for the first, -45.2% for the second.

Compared with O=C(c1ccncc1)N1CCCC(c2cc(C(F)F)n3ncnc3n2)C1 (stereo unspecified), Cc1nccn1C1CCCN(C(=O)c2ccnc(-n3ccnc3)c2)C1 (stereo unspecified) is higher in cytotoxicity at 10 µM: -4.45% for the first, 0.998% for the second.

Compared with Cc1csc(N(C)C(=O)C2CC(=O)N(c3ccccc3Cl)C2)n1 (stereo unspecified), CN(C)CC(=O)N1Cc2nc(C(=O)NCc3ccccc3)oc2C1 is lower in cytotoxicity at 10 µM: 11.8% for the first, -81.5% for the second.

Compared with CN1CCC(Oc2ccc(-n3ccnc3-c3ccncc3)cc2)CC1, CCOc1ccc(-n2nnc(C(=O)O)c2-c2ccncc2)cc1 is lower in cytotoxicity at 10 µM: -3.05% for the first, -4.14% for the second.

Compared with O=C(COCc1ccccc1Cl)N1CCCC(n2ccnc2)C1 (stereo unspecified), O=C(CCc1ccccn1)NC1CCCN(C2Cc3ccccc3C2)C1 (stereo unspecified) is higher in cytotoxicity at 10 µM: -25.1% for the first, 1.96% for the second.

Going from c1cncc(CO[C@H]2CO[C@@]3(CCN(Cc4ccoc4)C3)C2)c1 to CSCCC(O)C(=O)N1CCC(OCc2cccnc2)CC1 (stereo unspecified), the cytotoxicity at 10 µM rises from -3.24% to 3.96%.

Compared with CCS(=O)(=O)NCCNc1cc(-n2cccc2)ncn1, CCc1cc(NCCNc2cccnc2)n2nccc2n1 is lower in cytotoxicity at 10 µM: -3.5% for the first, -11.9% for the second.

First: COCCCSc1ccc(NC(=O)Nc2cn[nH]c2)cc1
Second: COc1ccc(C(C)NC(=O)NCCCn2cncn2)cc1F (stereo unspecified)
The cytotoxicity at 10 µM of the first is higher: 2.54% for the first, 2.12% for the second.

First: O=S(=O)(Nc1cnc(N2CCCC2)nc1)c1ccc(F)cc1F
Second: CC(=O)N1CCC(NC(C)c2cnn(-c3ccc(F)cc3F)c2C)CC1 (stereo unspecified)
The cytotoxicity at 10 µM of the first is lower: -14.4% for the first, -6.4% for the second.

Compared with CCN1CCN(C(=O)c2ccc(Cn3ccccc3=O)o2)CC1, CCn1cnnc1C1CCN(C(=O)c2ccc3cc[nH]c3c2)CC1 is higher in cytotoxicity at 10 µM: -9.39% for the first, 5.16% for the second.

Compared with CN(C)c1ccc(CC2CCN(c3cnccn3)CC2)nn1, CN(Cc1nccn1C)C1CCN(CCc2ccccn2)CC1 is lower in cytotoxicity at 10 µM: 2.29% for the first, -8.78% for the second.

Going from CCN(CC1CCOC1)C(=O)c1nc(-c2ccco2)sc1C (stereo unspecified) to CCN(CC1CCOC1)C(=O)Nc1ccc(N2CCOCC2)nc1 (stereo unspecified), the cytotoxicity at 10 µM falls from -0.238% to -2.45%.

First: COCCN(C)C[C@@H]1CN(C(=O)c2cccc(Cl)c2)C[C@@H]1CO
Second: CNC(=O)c1cccc(CNC(=O)C2CC(=O)N(CCN(C)C)C2)c1 (stereo unspecified)
The cytotoxicity at 10 µM of the first is lower: -16.7% for the first, 1.01% for the second.

Going from Cc1nc(CN2CCC(N3CCN(C)C3=O)CC2)no1 to COC[C@@H]1CN(C)C(=O)[C@@H]2CCN(Cc3ccco3)CC[C@H]12, the cytotoxicity at 10 µM rises from -22% to -6.13%.

Compared with CCN(C)c1ncnc2c1CCN(C(=O)Cc1ccccn1)CC2, O=C(NCCc1ccccn1)c1[nH]nc2c1CCCC2 is higher in cytotoxicity at 10 µM: -3.26% for the first, 8.41% for the second.

Going from N#CCCN(Cc1cccnc1)C(=O)c1ccn(-c2ccccc2)n1 to CC(C)(C)C(=O)NCCc1ccn(-c2ccccc2)n1, the cytotoxicity at 10 µM falls from 13.9% to 1.76%.

Compared with CCn1cc(CN2CCCC(COc3ccccc3F)C2)cn1 (stereo unspecified), c1ccc(-c2nc(CN3CCCC(Cn4cncn4)C3)co2)cc1 (stereo unspecified) is higher in cytotoxicity at 10 µM: -47.7% for the first, 3.18% for the second.

Compared with CCNc1ncc(C(=O)N(C)C(C)c2ccc3c(c2)OCCO3)cn1 (stereo unspecified), CCC(Nc1cccc(OC)c1)C(=O)NCc1ccc2c(c1)OCO2 (stereo unspecified) is lower in cytotoxicity at 10 µM: -0.75% for the first, -1.11% for the second.

Going from COc1ccccc1-c1ccnc2nc(N3CCCCC3)[nH]c(=O)c12 to N#Cc1cccc(OCc2ccoc2C(=O)N2CCCCC2)c1, the cytotoxicity at 10 µM falls from 7.36% to -6.57%.

First: Cc1ccc(CN2C[C@@H]3[C@@H](C(=O)NCC4CC4)CCS(=O)(=O)[C@@H]3C2)cc1
Second: Cc1ccc(-c2ccsc2C(=O)NC2CCS(=O)(=O)C2)cc1 (stereo unspecified)
The cytotoxicity at 10 µM of the first is lower: -4% for the first, 1.07% for the second.

Going from CCCOC1CCCN(C(=O)c2csc(S(N)(=O)=O)c2)C1 (stereo unspecified) to CCOC(=O)CC1CCCCN1C(=O)c1cc(C)on1 (stereo unspecified), the cytotoxicity at 10 µM rises from -5.45% to 5.53%.

Compared with O=C1NC(c2ccccc2)=N[C@@]12CC[C@@H]1CN(Cc3ccco3)C[C@@H]12, c1ccc(-c2nc(CNC3CCc4ncnn4C3)co2)cc1 (stereo unspecified) is lower in cytotoxicity at 10 µM: -4.34% for the first, -8.6% for the second.

Going from CC(C)C1CN(C(=O)c2cn3ccccc3n2)CCCN1CC1CC1 (stereo unspecified) to Cn1cc(C(=O)NCc2cn3c(n2)CN(CC2CCOCC2)CC3)cn1, the cytotoxicity at 10 µM rises from -13.6% to -12.9%.

Going from O=C(NS(=O)(=O)Cc1cc(-c2ccccc2)no1)C1CCOCC1 to CSCC(=O)N(C)Cc1noc(-c2ccccc2)n1, the cytotoxicity at 10 µM falls from -2.85% to -4.34%.

Compared with Cc1cncc(C(=O)N2CCCCC2c2nc[nH]n2)c1 (stereo unspecified), Cc1nc(COCc2cnc3n2CCN(C(=O)C2CC2)C3C)cs1 (stereo unspecified) is higher in cytotoxicity at 10 µM: -0.229% for the first, 11.4% for the second.

First: Cc1nn(C)c(C)c1NC(=O)CN1CCc2c(nc(C(C)C)n2C)C1
Second: COCCN(Cc1cnn(C)c1)c1nc2c(s1)c(C)nn2C
The cytotoxicity at 10 µM of the first is higher: -8.02% for the first, -42.4% for the second.

Compared with Cc1cccc(N2CCc3ncc(CNc4ccccn4)n3CC2)n1, CC(O)c1cccc(N2CCC3(CC2)Nc2ccccc2NC3=O)n1 (stereo unspecified) is lower in cytotoxicity at 10 µM: 2.19% for the first, -10.6% for the second.

Going from CCn1ccnc1S(=O)(=O)Cc1c(C)cc(C)c(C(C)=O)c1C to CCOc1ccc(C(=O)CCC(=O)N(C)Cc2snnc2C)cc1C, the cytotoxicity at 10 µM falls from 8.5% to -2.29%.

Going from O=C(Nc1ccc(-n2cncn2)c(F)c1)C1CCN(C(=O)C2CC2)CC1 to O=C(c1cc(F)ccc1Br)N1CCN(C(=O)C2CC2)CC1, the cytotoxicity at 10 µM rises from -2.83% to 4.9%.

Compared with CCC1CN(C)c2ccccc2CN1C(=O)CCn1cncn1 (stereo unspecified), c1ccc2oc(N3CCCCC3Cn3cncn3)nc2c1 (stereo unspecified) is lower in cytotoxicity at 10 µM: -1.87% for the first, -7.59% for the second.

Going from O=C(c1ccc[nH]1)N1C[C@H](OCc2ccccn2)[C@H]2COC[C@H]21 to CCN(Cc1ccccc1)C(=O)c1cc(C2CCCN2C)ccn1 (stereo unspecified), the cytotoxicity at 10 µM falls from 0.238% to -14.2%.

Going from CC(=O)N1CCCCC[C@@H]2[C@@H]1[C@H](c1cccc(F)c1)CN2CCC(N)=O to CNC(=O)CCN1CCCCCC1c1ccc(C)o1 (stereo unspecified), the cytotoxicity at 10 µM falls from -1.08% to -10.2%.

Going from COc1ncnc(N)c1CNCc1ccccc1-n1cccn1 to Cc1cnn(CCNCc2ccccc2OCc2ccccn2)c1, the cytotoxicity at 10 µM rises from -24.4% to 3.03%.

First: CCCc1cc(C(=O)NCCN2C(=O)c3ccccc3C2=O)[nH]n1
Second: CC(C(=O)NCCOc1cccc(Cl)c1)n1cncn1 (stereo unspecified)
The cytotoxicity at 10 µM of the first is higher: 2.29% for the first, -3.53% for the second.

First: COc1ccc(C2CCCN2Cc2ccc(S(=O)(=O)N(C)C)o2)cc1 (stereo unspecified)
Second: COc1ccc(Cn2c(CCc3c(C)n[nH]c3C)n[nH]c2=O)cc1
The cytotoxicity at 10 µM of the first is higher: -5% for the first, -144% for the second.

Compared with CSCCCN1C(=O)CC[C@H]2CN(Cc3ncc[nH]3)CC[C@H]21, COCCN1C(=O)CCC12CCC(NCc1nccs1)CC2 (stereo unspecified) is lower in cytotoxicity at 10 µM: 7.4% for the first, 7.01% for the second.

First: Nc1nc2c(c3c1C(=O)NC3=O)CCC2
Second: CN1C(=O)C2(CCN(CCO)C2)c2ccccc21 (stereo unspecified)
The cytotoxicity at 10 µM of the first is lower: -4.21% for the first, 5.84% for the second.

Going from CN(C)C(CNC(=O)CCNC(=O)OCC(F)(F)F)c1ccsc1 (stereo unspecified) to Cc1cnc(NC(=O)C(C)n2ccc(C(F)(F)F)n2)s1 (stereo unspecified), the cytotoxicity at 10 µM rises from -45.2% to 1.75%.

Going from c1ccc2c(N3CCSCC3)cnnc2c1 to O=c1ncn(-c2ccccc2F)c2ncccc12, the cytotoxicity at 10 µM rises from -4.02% to -2.26%.

Compared with N#Cc1cccc(N2CCCC3(C2)CN(c2ncccn2)CCO3)n1 (stereo unspecified), CC(C)c1nc(CN2CCN(Cc3ccccn3)CC2)cs1 is lower in cytotoxicity at 10 µM: 17.8% for the first, -4.41% for the second.

Compared with CC(C)N1[C@H](Cn2cncn2)C[C@@H]2CN(Cc3ccsc3)CC[C@@H]21, CCn1c(C)nnc1CN(C)C1CCN(CCn2cccn2)C1 (stereo unspecified) is higher in cytotoxicity at 10 µM: -117% for the first, 1.49% for the second.

First: CC(C)(C)NC(=O)Cn1cc(C(N)=O)c(-c2ccccc2)n1
Second: Cc1cc2ccncc2n1CC1(O)CCN(C(=O)c2cccnc2)CC1
The cytotoxicity at 10 µM of the first is lower: -12.8% for the first, 4.18% for the second.

First: FC(F)(F)Oc1ccc(-c2c[nH]c([C@@H]3COCCN3)n2)cc1
Second: Cc1nsc(N2CCN(C(=O)Nc3cccc(F)c3)CC2)n1
The cytotoxicity at 10 µM of the first is higher: -8.64% for the first, -18.3% for the second.

Compared with Cc1ccc(C2CN(CCCS(=O)(=O)C(C)C)CCO2)c(C)c1 (stereo unspecified), CS(=O)(=O)NCc1nnc2n1CCN(Cc1nccs1)C2 is lower in cytotoxicity at 10 µM: -2.36% for the first, -75.7% for the second.

First: COCCN1CC[C@H]2OCC[C@@H](C(=O)N3CCCO3)[C@H]2C1
Second: Cc1cc(CN2CCOC(C)(C(=O)N3CCOCC3)C2)no1 (stereo unspecified)
The cytotoxicity at 10 µM of the first is higher: 4.55% for the first, -24.2% for the second.

First: CCn1ncnc1C(C)NC(=O)CC1CCN(C(C)C)CC1 (stereo unspecified)
Second: c1cc(CNCC2Cn3nncc3CO2)ccn1 (stereo unspecified)
The cytotoxicity at 10 µM of the first is lower: -133% for the first, 6.62% for the second.

Work on Cc1noc(NC(=O)c2cccc(Br)c2)n1 yielded a cytotoxicity at 10 µM of -5.3%.
